These results are taken from PMC8230583 (Polymer Chemistry, 2021).

The nature of the data set: Critical aggregation concentration by Nile Red fluorimetry. It counts as physicochemical. As to conditions: ratio of CAC in water to CAC in 150 mM NaCl. In short, it runs like this: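 Each compound was dissolved in water or 0.15 M NaCl with mild shaking or sonication, and stocks were equilibrated overnight at room temperature. Diluted samples (pH 4.0–5.5) were equilibrated ≥3 h at room temperature. Nile Red was added from a 1 mg ml−1 acetone stock and samples equilibrated 30 min more. Emission (575–740 nm, excitation 550 nm) was recorded to follow the shift of the Nile Red maximum.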

As for FDFF, the “CAC in the presence of salt, times lower than in pure water” value amounted to 1.2 times.
